Assay results collected from several papers.
Each line is one published result; the experiments were not run side by side.
ADAM17: Disintegrin and metalloproteinase domain-containing protein 17 (ADAM17, Homo sapiens, UniProt P78536)
DYRK2: Dual specificity tyrosine-phosphorylation-regulated kinase 2 (DYRK2, Homo sapiens, UniProt Q92630)

| Compound | target | effect on | action | method | tested at | inhibition [%] |
| --- | --- | --- | --- | --- | --- | --- |
| c1ccc(C(NCCNC(c2ccccc2)c2ccccc2)c2ccccc2)cc1 | Vasopressin V1b receptor (AVPR1B, Homo sapiens, UniProt P47901) | cell-free assay | – | – | 10 µM | 0 |
| CC(C)C[C@H](CC(=O)NO)C(=O)N[C@H](C(=O)N[C@@H](C)C(=O)NCCN)C(C)(C)C | ADAM17 | enzyme activity | inhibitor | – | 0.1 µM | 0 |
| COCc1c(-c2cc3cc(C)cc(OC)c3s2)c2c(N)ncnn2c1CN1CCNC(=O)C1 | Motilin receptor (MLNR, Homo sapiens, UniProt O43193) | ligand displacement | – | radioligand | 10 µM | 18 |
| Cn1cc(-c2cc(F)cc(N3CCn4c(cc5c4CCCC5)C3=O)c2CO)cc(Nc2ccc(N3CCN(C4COC4)CC3)cn2)c1=O | Phosphatidylinositol 4,5-bisphosphate 3-kinase catalytic subunit alpha isoform (PIK3CA, Homo sapiens, UniProt P42336) | enzyme activity | inhibitor | – | 0.1 µM | -7 |
| CCN(CC)CCCC[C@H](NC(=O)[C@H](CC(C)C)NC(=O)[C@H](C)NC(=O)[C@H](Cc1ccccc1)NC(=O)c1ccc(C(C)(C)C)cc1)C(=O)N[C@@H](CO)C(=O)OC | Vasopressin V1a receptor (AVPR1A, Homo sapiens, UniProt P37288) | ligand displacement | – | radioligand | 10 µM | 85 |
| C#Cc1n[nH]c2c(-c3cn([C@@H](C)c4ccccn4)c(=O)[nH]c3=O)cc(F)cc12 | DYRK2 | enzyme activity | inhibitor | – | 0.1 µM | -0.2 |
| COc1cc(Nc2ncc(F)c(Nc3ccc4c(n3)NC(=O)C(C)(C)O4)n2)cc(OC)c1OC | Mitogen-activated protein kinase kinase kinase 12 (MAP3K12, Homo sapiens, UniProt Q12852) | binding | – | competition with immobilised ligand | 10 µM | 32 |
| C[C@H](C(=O)N[C@H]1COc2ccccc2[C@@H]1S(C)(=O)=O)c1ccc(F)cc1 | Gamma-aminobutyric acid type B receptor subunit 1 (GABBR1, Homo sapiens, UniProt Q9UBS5) | cell-free assay | – | – | 10 µM | 4 |
| C#Cc1n[nH]c2c(-c3cn([C@@H](C)c4ccccc4)c(=O)[nH]c3=O)cc(F)cc12 | DYRK2 | enzyme activity | inhibitor | – | 0.1 µM | 7.9 |
| COc1cc2c(cc1OC)-c1c(oc3cc4c(cc3c1=O)CCO4)CO2 | Glycogen synthase kinase-3 beta (GSK3B, Homo sapiens, UniProt P49841) | enzyme activity | inhibitor | ADP detection | 100 µM | 14.3 |
| N=C(N)c1ccc2cc(OC(=O)c3ccc(N=C(N)N)cc3)ccc2c1 | ADAM17 | enzyme activity | inhibitor | – | 10 µM | 5 |
